Most compounds without a hit are left out; they make up all but 0.6% or so of the library.
TNAP act hi DEA: TNAP (human) activation, high acceptor; P05186; purified TNAP, CDP-star luminescence, 1 M DEA, 30 min; active compounds read high; 0 = EDTA background, 1 = DMSO-only activity; 200,000 tested, under 10 active; AID 1136; activation factor at 20 µM;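 active means activation factor at least 2 at 20 µM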
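Assay system: human TNAP; Input: enzyme diluted 1/800 final; Reagent: CDP-star luminogenic substrate at 100 µM final; Timing: 30 min, room temperature; Signal: luminescence; Evaluation: TNAP activation factor scaled between EDTA and DMSO control wells.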
TNAP inh noacc: TNAP (human) inhibition, acceptor-free conditions. P05186. purified TNAP, CDP-star luminescence, 30 min. inhibition, % at 20 µM. hit rate 0.26% among 200,000. AID 1012;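 active means tissue-nonspecific alkaline phosphatase inhibition above about 50% at 20 µM in the single-dose screen, limit read from the data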;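 further: 0% = DMSO negative control and 100% = EDTA positive control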
PMI act hi M6P: activators of human phosphomannose isomerase at near-saturating mannose 6-phosphate. P34949. coupled PMI enzyme assay, resazurin fluorescence, 20 min; active compounds read high; 1 = untreated enzyme, 0 = substrate-free blank. activation factor at 20 µM. hit rate 0.34% among 190,000. AID 1216;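 active means activation factor of 2 or more at 20 µM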
Target sequence (P34949 whole entry, looked up): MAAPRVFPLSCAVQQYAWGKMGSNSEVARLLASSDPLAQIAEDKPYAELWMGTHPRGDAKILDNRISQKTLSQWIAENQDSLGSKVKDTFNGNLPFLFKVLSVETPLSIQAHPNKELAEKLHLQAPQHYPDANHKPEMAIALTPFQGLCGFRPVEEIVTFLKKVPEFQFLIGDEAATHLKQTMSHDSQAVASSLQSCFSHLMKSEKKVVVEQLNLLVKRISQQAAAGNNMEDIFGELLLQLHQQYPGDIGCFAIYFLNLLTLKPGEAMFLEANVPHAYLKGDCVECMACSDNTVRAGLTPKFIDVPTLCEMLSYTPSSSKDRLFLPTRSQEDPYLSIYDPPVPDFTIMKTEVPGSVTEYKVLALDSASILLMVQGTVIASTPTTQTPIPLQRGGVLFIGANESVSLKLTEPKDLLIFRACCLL
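test system = human PMI in coupled enzyme assay | medium = HEPES-buffered pH 7.4 with magnesium and detergent | also added = 1.0 mM mannose-6-phosphate substrate with 0.22 mM NADP+ | compound = 20 µM single dose | times = 20 min incubation at room temperature | measured by = resorufin fluorescence (Ex 544/Em 590 nm) from resazurin via diaphorase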
TNAP inh hiacc: inhibitors of human TNAP at high phosphate acceptor concentration; P05186; purified TNAP, CDP-star luminescence, 1 M DEA; inhibition, % at 20 µM; hit rate 0.03% among 200,000; AID 1135;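 active means over 50% inhibition of tissue-nonspecific alkaline phosphatase at 20 µM in the single-dose screen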;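 further: plate controls were DMSO wells for no effect and EDTA-quenched wells as full inhibition for full effect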
PMI activator: increases human mannose-6-phosphate isomerase activity; purified human PMI, coupled resazurin fluorescence, 20 min; active compounds read high; 1 = vehicle control, 0 substrate-free wells; activation factor at 20 µM; hit rate 0.005% among 190,000;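 active means activation factor of 2 or more at 20 µM, relative to plate controls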
Rad51 HR inh: blocks human Rad51 in homologous recombination. Q06609. hit rate 0.085% among 200,000. inhibition, % at 10 µM. hRad51 DNA strand exchange, fluorescence dequenching;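 active means inhibition above 40% at the single screening dose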;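 further: 0% = DMSO control wells and 100% = blanks with heterologous ssDNA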
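Test system – preformed human Rad51 ssDNA filaments · Reagent – Donor/quencher-labelled 47-bp dsDNA substrate · Incubation – 37 °C 15-min filament assembly, 30-min compound preincubation, 15-min exchange · Signal – FRET fluorescence dequenching, excitation 485 nm, emission 520 nm · Read-out – percent inhibition from fluorescence, normalised to plate control and blank means · Benchmarks – plate control and blank wells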
* hit, by the source's call.

How did CCN(CC)c1ccc(/C=N/NC(=O)c2ccc([N+](=O)[O-])cc2)cc1 do in these assays?
TNAP act hi DEA: 0.9; TNAP inh noacc: 5; PMI act hi M6P: 1.1; TNAP inh hiacc: 9; PMI activator: 1; Rad51 HR inh: 33

Results for Cc1nn(-c2ccccc2)c(C)c1/C=N/NC(=O)c1cc(C23CC4CC(CC(C4)C2)C3)[nH]n1 ?
TNAP act hi DEA: 1.1; TNAP inh noacc: 73*; PMI act hi M6P: 0.9; TNAP inh hiacc: -8; PMI activator: 0.9; Rad51 HR inh: 2

What do the screens show for `O=C(C1=C[C@@H]2[C@H]3C(=O)N(c4ccccc4Cl)C(=O)[C@H]3[C@@H](C(=O)c3ccc(Cl)cc3)N2C=C1)c1ccccc1`?
TNAP act hi DEA: 1; TNAP inh noacc: 6; PMI act hi M6P: 1.1; TNAP inh hiacc: -1; PMI activator: 1.3; Rad51 HR inh: -28

Results for COc1ccc(-c2cc(N3C(=O)Nc4ccccc4N3O)n[nH]2)cc1OC ?
TNAP act hi DEA: 1; TNAP inh noacc: 2; PMI act hi M6P: 1.1; TNAP inh hiacc: 4; PMI activator: 1.1; Rad51 HR inh: -3

How did COc1ccc(-c2ncccc2O)cc1 do in these assays?
TNAP act hi DEA: 1; TNAP inh noacc: -13; PMI act hi M6P: 1; TNAP inh hiacc: -2; PMI activator: 1; Rad51 HR inh: -4

What do the screens show for `O=C(O)c1ccc(N/N=C/c2cccc(F)c2)cc1`?
TNAP act hi DEA: 1.1; TNAP inh noacc: 11; PMI act hi M6P: 2.9*; TNAP inh hiacc: -6; PMI activator: 1.9; Rad51 HR inh: -2

Results for O=C(CN1C(=O)C2C3C=CC(C3)C2C1=O)NCCN1CCCc2ccccc21 (stereo not drawn) ?
TNAP act hi DEA: 1; TNAP inh noacc: -16; PMI act hi M6P: 2.1*; TNAP inh hiacc: -2; PMI activator: 1.7

Results for CN(C(=O)CS(=O)(=O)Cc1ccccc1Cl)c1ccccc1 ?
TNAP act hi DEA: 1; TNAP inh noacc: -3; PMI act hi M6P: 0.9; TNAP inh hiacc: 1; PMI activator: 0.9; Rad51 HR inh: 23

How did COC(=O)C(NNc1ccccc1)(NC(=O)c1cccc(F)c1)C(F)(F)F (stereo not drawn) do in these assays?
TNAP act hi DEA: 1; TNAP inh noacc: -1; PMI act hi M6P: 2.2*; TNAP inh hiacc: -3; PMI activator: 1.7; Rad51 HR inh: 3

What do the screens show for `O=C(CN1C(=O)C2CC=CCC2C1=O)Nc1nccs1` (stereo not drawn)?
TNAP act hi DEA: 1; TNAP inh noacc: -7; PMI act hi M6P: 0.9; TNAP inh hiacc: -2; PMI activator: 0.9; Rad51 HR inh: 52*

Results for CCOc1ccc(C2NC(=O)c3sc(=S)n(-c4ccccc4)c3N2)cc1 (stereo not drawn) ?
TNAP act hi DEA: 1; TNAP inh noacc: 4; PMI act hi M6P: 2.3*; TNAP inh hiacc: 3; PMI activator: 1.7

What do the screens show for `CCN(CC)c1ccc(/C=C2\CCC(/C=C(\C#N)C(=O)Nc3ccccc3F)=C2N2CCOCC2)cc1`?
TNAP act hi DEA: 0.5; TNAP inh noacc: 53*; PMI act hi M6P: 0.6; TNAP inh hiacc: 47; PMI activator: 0.7; Rad51 HR inh: 8

Results for CCn1c(-c2ccc(C)cc2)n[nH]c1=S ?
TNAP act hi DEA: 1; TNAP inh noacc: 52*; PMI act hi M6P: 1.1; TNAP inh hiacc: 3; PMI activator: 1; Rad51 HR inh: 2

Results for O=C(CC(c1ccccc1)c1ccccc1)N1CCN(c2ccccn2)CC1 ?
TNAP act hi DEA: 1.1; TNAP inh noacc: -11; PMI act hi M6P: 1; TNAP inh hiacc: -7; PMI activator: 1

How did COc1ccc(S(=O)(=O)N2CCOCC2)cc1NC(=O)Cc1c(Cl)cccc1Cl do in these assays?
TNAP act hi DEA: 1; TNAP inh noacc: -13; PMI act hi M6P: 1; TNAP inh hiacc: -3; PMI activator: 1; Rad51 HR inh: 7

Results for COc1cc(/C=C2\COC/C(=C\c3cc(OC)c(OC)c(OC)c3)C2=O)cc(OC)c1OC ?
Rad51 HR inh: 13

Results for Cc1nn(C)cc1C1Nc2ccccc2C(=O)N1O (stereo not drawn) ?
TNAP act hi DEA: 1; TNAP inh noacc: -10; PMI act hi M6P: 2.2*; TNAP inh hiacc: -2; PMI activator: 1.8; Rad51 HR inh: 1

What do the screens show for `C/C(=N\Nc1cccc(Cl)c1)c1ccncc1`?
TNAP act hi DEA: 1; TNAP inh noacc: -4; PMI act hi M6P: 2.3*; TNAP inh hiacc: -1; PMI activator: 1.8; Rad51 HR inh: 8

How did Cc1nn(-c2ccccc2)c(C)c1/C=N/NC(=O)c1cc(-c2cccs2)[nH]n1 do in these assays?
TNAP act hi DEA: 0.9; TNAP inh noacc: 84*; PMI act hi M6P: 1; TNAP inh hiacc: 12; PMI activator: 0.9; Rad51 HR inh: -4

What do the screens show for `Cc1nn(C)c(C)c1C1Nc2ccccc2C(=O)N1O` (stereo not drawn)?
TNAP act hi DEA: 1.1; TNAP inh noacc: -6; PMI act hi M6P: 2*; TNAP inh hiacc: -6; PMI activator: 1.8; Rad51 HR inh: 4

What do the screens show for `CCOC(=O)c1cc(-c2cccs2)[nH]n1`?
Rad51 HR inh: 8

What do the screens show for `COc1cc(/C=C2\CC/C(=C\c3cc(OC)c(O)c(OC)c3)C2=O)cc(OC)c1O`?
TNAP act hi DEA: 0.4; TNAP inh noacc: 61*; PMI act hi M6P: 0.3; TNAP inh hiacc: 57*; PMI activator: 0.4; Rad51 HR inh: -42

What do the screens show for `O=C(Nc1ccccc1)C1=C(c2ccccc2)S(=O)(=O)CCS1(=O)=O`?
TNAP act hi DEA: 1; TNAP inh noacc: -5; PMI act hi M6P: 0.9; TNAP inh hiacc: -2; PMI activator: 0.9; Rad51 HR inh: 42*

Results for CCOC(=O)c1c(C)c(/C=N/Nc2ccccc2)n(C)c1C ?
TNAP act hi DEA: 1; TNAP inh noacc: -3; PMI act hi M6P: 2.5*; TNAP inh hiacc: 4; PMI activator: 1.7; Rad51 HR inh: -14

Results for Cc1ccc(CNc2nc(-c3cccs3)nc3ccccc23)cc1 ?
TNAP act hi DEA: 1.1; TNAP inh noacc: -6; PMI act hi M6P: 0.9; TNAP inh hiacc: -5; PMI activator: 0.9; Rad51 HR inh: 5

How did CC(On1c(-c2ccccc2)nc2ccc(Cl)cc21)C(=O)O (stereo not drawn) do in these assays?
TNAP act hi DEA: 1; TNAP inh noacc: -5; PMI act hi M6P: 1.1; TNAP inh hiacc: 1; PMI activator: 1.1; Rad51 HR inh: 19

How did O=C(O)Cc1ccc(C(=O)c2ccccc2)s1 do in these assays?
TNAP act hi DEA: 1.1; TNAP inh noacc: -12; PMI act hi M6P: 1.2; TNAP inh hiacc: -6; PMI activator: 1.1; Rad51 HR inh: -2

How did COc1ccc(S(=O)(=O)Nc2cc(Sc3ncn[nH]3)c(O)c3ccccc23)cc1 do in these assays?
TNAP act hi DEA: 1; TNAP inh noacc: 29; PMI act hi M6P: 0.3; TNAP inh hiacc: 4; PMI activator: 0

Results for Cc1cc(C)n2nc(C(=O)NNC(=O)c3ccc(Cl)cc3)nc2n1 ?
Rad51 HR inh: -7

Assay outcomes: PubChem, several laboratories
